MrgX1 antagonist – antagonists of human MrgX1 receptor; B-score at 10 µM; 1.3% of 310,000 active; Q96LB2; MRGX1-HEK293 calcium flux, Fluo-4, BAM8-22 antagonism; active compounds read low;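 active = calcium-response B-score plate-corrected more than 3 library SD below zero, starting fluorescence within 5 deviations, no agonist response on first addition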;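 also: peak minus trough fluorescence over baseline after final BAM8-22 challenge near maximal dose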
MrgX1 ag – agonists of human MrgX1 receptor; 0.44% of 310,000 active; AID 588627; MrgX1-HEK293 cells, Fluo-4 calcium fluorescence, agonist mode; active compounds read high; B-score at 10 µM; Q96LB2;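 active = calcium response B-score plate-corrected fluorescence ratio at least 3 library SD, with starting fluorescence B-score inside 5 SD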
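System: HEK293 cells stably expressing human MrgX1 receptor; Dosing: test compound in the initial addition of three; Schedule: overnight plating, then 30 min 37 °C plus 30 min room-temperature dye loading; Detection: kinetic calcium dye fluorescence, Fluo-4 NW; Controls: per-plate positive and negative controls for Z′ factor.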
RGS4 block – inhibitors of human RGS4; P49798; HEK293 M3R/RGS4 inducible, Fluo-4 calcium flux; active compounds read high; triggered by carbachol at its EC20; B-score at 10 µM; 0.45% of 310,000 active; AID 463165;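 active = B-score, a plate-corrected calcium signal, over three deviations above library mean, with baseline fluorescence within five deviations of library mean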;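 also: RGS4 expression induced by doxycycline in cells with stable M3 receptor; B-score is computed from the integrated fluorescence ratio over baseline after carbachol; higher B-score means a larger calcium signal and so more RGS4 inhibition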
Target sequence (P49798 whole entry, looked up): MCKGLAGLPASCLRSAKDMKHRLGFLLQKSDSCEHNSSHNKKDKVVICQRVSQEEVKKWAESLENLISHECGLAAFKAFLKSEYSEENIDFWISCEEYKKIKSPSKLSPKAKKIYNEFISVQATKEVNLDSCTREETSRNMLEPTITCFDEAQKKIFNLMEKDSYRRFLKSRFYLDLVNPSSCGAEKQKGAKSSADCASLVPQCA
Kir21 inh – blocks the mouse Kir2.1 inward-rectifier potassium channel. P35561. HEK293-Kir2.1, FluxOR thallium flux fluorescence; active compounds read low. B-score at 10 µM. 0.85% of 310,000 active. AID 1672;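 active = fluorescence ratio B-score at or below minus 3 SD of library scores, with starting-brightness B-score within 2 SD, cut at about -4.2 in these data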;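 also: channel flux triggered by added potassium and thallium sulfate stimulus; B-score of peak minus minimum fluorescence over baseline after thallium stimulus; more negative B-score means stronger Kir2.1 block with less thallium influx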
Target sequence (P35561 whole entry, looked up): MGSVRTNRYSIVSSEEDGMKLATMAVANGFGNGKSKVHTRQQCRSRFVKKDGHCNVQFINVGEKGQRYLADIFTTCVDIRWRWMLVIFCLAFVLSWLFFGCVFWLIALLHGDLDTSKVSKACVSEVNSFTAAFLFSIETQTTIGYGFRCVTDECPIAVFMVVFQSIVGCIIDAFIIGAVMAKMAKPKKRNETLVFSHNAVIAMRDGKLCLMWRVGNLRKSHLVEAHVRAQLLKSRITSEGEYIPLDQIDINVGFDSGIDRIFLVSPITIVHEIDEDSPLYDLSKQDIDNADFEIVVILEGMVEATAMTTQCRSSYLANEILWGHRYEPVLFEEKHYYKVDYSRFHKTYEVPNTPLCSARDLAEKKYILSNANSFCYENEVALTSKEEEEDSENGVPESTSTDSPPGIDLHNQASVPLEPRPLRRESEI
MrgX1 allo act – allosterically activates human MrgX1 receptor signaling | Q96LB2 | B-score at 10 µM | 0.63% of 310,000 active | MrgX1-HEK293, Fluo-4 calcium flux, FDSS; active compounds read high;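 active = plate-corrected calcium response at least 3 library SD above typical, normal starting fluorescence, not activating the receptor alone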;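 also: compound read alongside a low EC10 to EC30 dose of BAM8-22 agonist; peak minus trough fluorescence over baseline measured at the second addition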
RGS4 act – RGS4 potentiation or activation. HEK293 M3R/inducible RGS4, carbachol calcium flux Fluo4; active compounds read low. B-score at 10 µM. 0.92% of 310,000 active. AID 463111;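 active = B-score of the integrated calcium signal more than 4 SD below the library mean, with starting fluorescence not abnormally high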;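 also: negative B-score means reduced calcium response which marks RGS4 activation or potentiation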
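System – HEK293 FlpIn-TREx cells, stable M3R, doxycycline-inducible RGS4 · Reagent – ECmax carbachol challenge · Times – compound preincubation 20 min at room temperature before agonist · Technique – Fluo4 fluorescence kinetic imaging of calcium · Measure – B score of integrated Fluo4 ratio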
* marks the source's active call; other numbers are inactive results; i = inactive; . = no result shown. This is a sample that favours compounds with a hit; in the whole collection about 4.1% have one here.

SMILES	MrgX1 antagonist	MrgX1 ag	RGS4 block	Kir21 inh	MrgX1 allo act	RGS4 act
c1ccc(C(Cc2nc(-c3ccccn3)no2)c2ccccc2)cc1	i	i	i	-0.48	i	i
CC1=CC(=O)c2ccccc2C1=O	i	i	i	-1	i	i
O=C(CSC1=NCCS1)c1ccc(Cl)cc1	i	i	i	-0.55	i	i
CCOC(=O)Cc1csc(NC(=O)c2ccco2)n1	i	i	i	0.47	i	i
Cc1ccc(C(=O)O)cc1-c1ccc(C=C2C(=O)c3ccccc3C2=O)o1	i	41.5*	i	-0.28	i	i
CCCN=C1N/C(=C\c2ccco2)C(=O)N1c1ccccc1	i	i	i	-0.34	i	i
COc1cc(/C=C2\SC(=S)N(Nc3ncc(C(F)(F)F)cc3Cl)C2=O)ccc1O	i	i	i	0.5	16.8*	i
O=C(c1cc2ccccc2cc1O)N1CCN(c2ccccc2O)CC1	i	i	i	-0.07	i	i
CCCCn1c(Cc2ccccc2)n[nH]c1=S	i	i	i	-1.18	i	-7.4*
O=c1oc2cc(O)ccc2c2c1CCCC2	i	i	i	-6.49*	i	i
Cc1ccc(SCC(=O)OCC(=O)N(C)CC(=O)Nc2ccc(F)cc2)cc1C	i	48.5*	i	0.7	i	i
COc1ccc([N+](=O)[O-])c(S(=O)(=O)c2ccc(Cl)cc2)n1	-6.55*	i	i	-4.64*	i	i
CCC(C)(C)NC(=O)C(c1cccn1C)N(C(=O)Cn1nnc2ccccc21)c1ccc(OC)cc1OC (centres undefined)	i	i	i	-0.49	i	i
Cc1ccc(N2C(=O)c3ccccc3C2C(=O)c2ccc(C)c(C)c2O)cc1 (centres undefined)	i	i	i	1.89	i	-7.04*
O=C(NCCO)N1c2ccccc2Sc2ccccc21	i	i	i	-0.01	i	i
CCCCC1S/C(=N/N=C/c2ccc(OC)cc2)N(Cc2ccc(OC)cc2)C1=O (centres undefined)	-5.31*	i	i	-0.1	i	i
O=C(CSc1nnc(Cc2ccccc2)o1)NCc1ccc2c(c1)OCO2	i	i	i	0.12	i	i
Brc1ccc(-c2ccc(/C=N/Nc3nc(N4CCOCC4)nc(N4CCOCC4)n3)o2)cc1	i	i	i	0.15	i	i
O=[N+]([O-])c1cccc(S(=O)(=O)Nc2ccc(-c3ccc(N4CCOCC4)nn3)cc2)c1	i	i	i	1.1	7.78*	i
CC(C)(C)c1ccccc1N=Cc1ccc2ccccc2n1	i	i	i	0.68	i	i
CC(C)CC(=O)NC(Nc1ccccc1F)C(Cl)(Cl)Cl (centres undefined)	i	i	i	-2.53	i	i
CC(=O)Nc1ccc(-c2cc(NC(C)=O)n(-c3ccccc3)n2)cc1	i	i	i	0.65	i	i
CC(=O)N1CCN(c2ccc(NC(=O)C(c3ccccc3)c3ccccc3)cc2)CC1	i	i	i	0.01	i	i
O=C(Nc1nnc(-c2cccnc2)s1)c1cccs1	i	i	i	1.12	i	i
COc1nc(N(c2ccccc2)c2ccccc2)nc(-n2ccnc2)n1	i	i	i	0.22	12.1*	i
SMILES	MrgX1 antagonist	MrgX1 ag	RGS4 block	Kir21 inh	MrgX1 allo act	RGS4 act
Cn1cccc1C(=O)NC(=O)COC(=O)CC12CC3CC(CC(Br)(C3)C1)C2	i	i	i	0.63	i	i
CC1CCN(CCCNC(=O)C2CC(=O)N(C3CCCCCC3)C2)CC1 (centres undefined)	i	i	i	-2.01	i	i
CC(=O)N1CCCN(Cc2nc(C3(c4ccc(C)cc4)CCCC3)no2)CC1	i	i	i	1.55	i	i
Cc1cc(NC(=O)CSCC(=O)OC(C)C(=O)N(C)Cc2ccccc2)no1 (centres undefined)	-7.41*	i	i	0.12	i	i
CNc1ccc(Br)cc(C(=O)/C=C/c2cc(OC)ccc2OC)c1=O	i	i	i	0.42	i	i
O=C(NCc1ccccc1)c1ccc2c(=O)[nH]c3c(C(=O)NCC4CCCO4)sc(=S)n3c2c1 (centres undefined)	i	i	i	1.28	i	i
Cc1ccc([C@@H]2CC=C(C(=O)O)[C@H](c3ccccc3F)N2S(=O)(=O)c2ccc(C)cc2)cc1	i	i	.	.	8.93*	.
COc1ccc(/C=C2\Oc3cc(OCC(=O)N4CC(O)C[C@H]4C(=O)O)ccc3C2=O)cc1OC (some centres undefined)	i	i	i	0.28	i	i
CC(C)(C)c1ccc(OC(=O)c2cccnc2)cc1	i	i	i	-4.45*	i	i
CC1CN(C)C(C)CC1OC(=O)C(c1ccccc1)c1ccccc1 (centres undefined)	i	i	i	-1.54	i	-7.23*
COc1ccc(C2(c3ccc(OC)cc3)NC(=O)N(CC(=O)Nc3ccc(C(=O)N(C)C)cc3)C2=O)cc1	-6.42*	i	i	1.05	i	i
COc1ccccc1OCC(=O)N1CCC2(CC1)CC(=O)c1ccccc1O2	i	i	i	-0.39	i	i
CN(CCCNC(=O)c1cc2c(Cl)nc3ccccc3c2s1)Cc1ccccc1	i	i	i	-4.97*	i	i
Nc1nonc1NC(=O)NN=C1CCCCC1	-5.88*	i	i	1.22	i	i
CSc1sccc1/C=C(/C#N)C(=O)c1ccco1	i	37.5*	i	-1.18	i	i
Cc1cccc(NC(=O)CSc2nnc(CNC(=O)c3ccc(S(=O)(=O)N(C)C)cc3)n2-c2ccccc2)c1	i	i	i	0.04	i	i
CCCN(CCC)CCCNC(=O)c1cn(CC)c2ccc(S(=O)(=O)N3CCOCC3)cc2c1=O	i	i	i	-1.43	i	i
CC(C)c1ccc2c(c1)C(N1CCNCC1)Cc1ccc(F)cc1S2 (centres undefined)	i	i	i	-5.22*	i	-8.7*
Cn1c(C(=O)N2CCCC(C(=O)NCCCc3ccccc3)C2)cc2sccc21 (centres undefined)	i	i	i	-1.68	i	i
O=C(Nc1ccccc1)C1=C[C@H](c2ccccc2)C[C@H](OCc2ccc(CO)cc2)O1	i	i	i	-1.05	7.32*	i

High-throughput results as filed in PubChem BioAssay.
